Source: ChEMBL document CHEMBL1800025 (J Med Chem, 2011)
Calls of active or inactive are those of the source. No cut-off for these calls is given here.

Key:
[1] = target: Dual specificity protein kinase CLK1 (Homo sapiens) (UniProt P49759); test: Inhibition of CLK1 transfected in human HeLa cells assessed as increase in exon inclusion ratio after 24 hrs by RT-PCR analysis; assay type: cell-based
Summary of the method: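 HeLa cells were transfected with […], with kinase-dead CLK1/K190R as comparator. Inhibitors at varying doses were added 3 h post-transfection, with 0.5% DMSO final in all cultures. Cells were harvested 24 h post-transfection, total RNA was extracted, and E1A splicing products were analysed by RT-PCR. Isoform molar ratios were measured by Bioanalyzer to give the exon inclusion ratio. Three independent samples were used.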

[2] = target: T1, Dual specificity tyrosine-phosphorylation-regulated kinase 2 (Homo sapiens, UniProt Q92630); test: Inhibition of human recombinant GST-tagged DYRK2 using KKISGRLSPIMTEQ as substrate and [gamma32]-ATP after 30 mins by scintillation counting
T1 sequence (Q92630 whole entry): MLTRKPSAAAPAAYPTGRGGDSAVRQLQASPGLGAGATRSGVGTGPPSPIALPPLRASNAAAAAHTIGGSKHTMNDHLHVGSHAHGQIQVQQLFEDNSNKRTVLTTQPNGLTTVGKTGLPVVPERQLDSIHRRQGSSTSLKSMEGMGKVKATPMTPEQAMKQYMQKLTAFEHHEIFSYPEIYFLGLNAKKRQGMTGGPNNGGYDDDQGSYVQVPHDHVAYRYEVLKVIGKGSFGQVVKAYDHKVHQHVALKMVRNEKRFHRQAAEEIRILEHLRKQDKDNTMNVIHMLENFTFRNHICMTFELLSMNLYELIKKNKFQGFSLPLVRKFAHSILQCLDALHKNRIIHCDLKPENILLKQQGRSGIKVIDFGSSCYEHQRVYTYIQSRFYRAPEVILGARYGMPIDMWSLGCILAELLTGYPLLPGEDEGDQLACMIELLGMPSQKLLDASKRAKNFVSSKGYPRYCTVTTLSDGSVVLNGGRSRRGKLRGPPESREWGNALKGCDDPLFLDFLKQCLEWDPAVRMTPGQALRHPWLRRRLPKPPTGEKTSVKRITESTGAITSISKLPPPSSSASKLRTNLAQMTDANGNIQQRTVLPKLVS
Summary of the method: (§1)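 GST fusion kinases expressed in E. coli and purified on glutathione-agarose; DYRK1A is rat, DYRK2 is human. Assay buffer A (25 mM Tris-HCl pH 7.5, 10 mM MgCl2, 1 mM EGTA, 1 mM DTT, 50 μg/mL heparin) plus 0.15 mg/mL BSA. Product captured on P81 paper, washed in 1% phosphoric acid, scintillation counted. Activity expressed as percent of uninhibited control.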

[3] = target: Dual specificity protein kinase CLK1 (Mus musculus, UniProt P22518); test: Inhibition of mouse recombinant GST-tagged CLK1 using GRSRSRSRSRSR as substrate
Summary of the method: (§2)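 Mouse GST-fusion CLK1 or CLK3 expressed in E. coli. Assay buffer A (Tris-HCl pH 7.5, MgCl2, EGTA, DTT, heparin) plus 0.15 mg/mL BSA. RS peptide 1 μg/assay, 15 μM ATP final, 30 C. Blank subtracted; activity expressed as percent of activity without inhibitor. DMSO controls. Concentration range up to 10 μM.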

[4] = target: Serine/threonine-protein kinase pim-1 (Homo sapiens, UniProt P11309); test: Inhibition of human recombinant Pim1
Summary of the method: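 Kinase assayed in buffer C (25 mM Mops pH 7.2, 60 mM beta-glycerophosphate, 30 mM p-nitrophenylphosphate, 15 mM MgCl2, 5 mM EGTA, 1 mM DTT, 0.1 mM vanadate) with 1 mg/mL histone H1. DMSO controls.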

[5] = target: Dual specificity tyrosine-phosphorylation-regulated kinase 1A (Rattus norvegicus) (UniProt Q63470); test: Inhibition of rat recombinant GST-tagged DYRK1A using KKISGRLSPIMTEQ as substrate and [gamma32]-ATP at 10 uM after 30 mins by scintillation counting
Summary of the method: as §1, with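 “BSA. Woodtide 1.5 μg/assay with 15 μM [γ-33P]ATP, 30 min at 30 C.” for “BSA.”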

[6] = target: Dual specificity protein kinase CLK3 (Mus musculus) (UniProt O35492); test: Inhibition of mouse recombinant GST-tagged CLK3 using GRSRSRSRSRSR as substrate at 10 uM; summary of the method: as §2
[7] = target: Cyclin-dependent kinase 5/CDK5 activator 1 (Homo sapiens) (UniProt Q00535+Q15078); test: Inhibition of human recombinant CDK5/p25 at 10 uM; assay type: protein-complex assay
Summary of the method: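 Kinase assayed in buffer C (25 mM Mops pH 7.2, 60 mM beta-glycerophosphate, 30 mM p-nitrophenylphosphate, 15 mM MgCl2, 5 mM EGTA, 1 mM DTT, 0.1 mM vanadate) with 1 mg/mL histone H1. 15 μM ATP final, 30 C. Activity is percent of activity without inhibitor, after blank subtraction. DMSO controls.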

[8] = species on record: Sus scrofa; test: Inhibition of pig brain CK1 delta/epsilon using RRKHAAIGpSAYSITA as substrate at 10 uM
Summary of the method: (§3)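 Native CK1δ/ε from porcine brain, assayed in 3-fold diluted buffer C with 25 μM CKS peptide substrate. 15 μM ATP final, 30 C. Activity is percent of uninhibited control after blank subtraction, with DMSO controls. Inhibitor tested over a range of concentrations up to 10 μM.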

[9] = system: Cyclin-dependent kinase 5/p25 (Homo sapiens); test: Inhibition of human recombinant CDK5/p25 at 10 uM
[10] = target: T2, Dual specificity tyrosine-phosphorylation-regulated kinase 2 (Homo sapiens) (UniProt Q92630); test: Inhibition of human recombinant GST-tagged DYRK2 using […] as substrate and [gamma32]-ATP at 10 uM after 30 mins by scintillation counting
T2 sequence (whole entry): T1 sequence (Q92630 whole entry)
Summary of the method: as §1, with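 “BSA. Woodtide 1.5 μg/assay with 15 μM [γ-33P]ATP, 30 min at 30 C.” for “BSA.”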

[11] = target: Dual specificity protein kinase CLK1 (Mus musculus) (UniProt P22518); test: Inhibition of mouse recombinant GST-tagged CLK1 using GRSRSRSRSRSR as substrate at 10 uM; summary of the method: as §2
[12] = target: Dual specificity tyrosine-phosphorylation-regulated kinase 1A (Rattus norvegicus, UniProt Q63470); test: Inhibition of rat recombinant GST-tagged DYRK1A using KKISGRLSPIMTEQ as substrate and [gamma32]-ATP after 30 mins by scintillation counting; summary of the method: as §1
[13] = target: Dual specificity protein kinase CLK3 (Mus musculus, UniProt O35492); test: Inhibition of mouse recombinant GST-tagged CLK3 using GRSRSRSRSRSR as substrate; summary of the method: as §2
[14] = target: Glycogen synthase kinase-3 alpha/beta (Sus scrofa); test: Inhibition of pig brain GSK-3alpha/beta
[15] = Inhibition of pig brain CK1 delta/epsilon using RRKHAAIGpSAYSITA as substrate; parameters: species or system Sus scrofa; summary of the method: as §3

Cyclin-dependent kinase 5/CDK5 activator 1 (Homo sapiens), sequence (Q00535 whole entry): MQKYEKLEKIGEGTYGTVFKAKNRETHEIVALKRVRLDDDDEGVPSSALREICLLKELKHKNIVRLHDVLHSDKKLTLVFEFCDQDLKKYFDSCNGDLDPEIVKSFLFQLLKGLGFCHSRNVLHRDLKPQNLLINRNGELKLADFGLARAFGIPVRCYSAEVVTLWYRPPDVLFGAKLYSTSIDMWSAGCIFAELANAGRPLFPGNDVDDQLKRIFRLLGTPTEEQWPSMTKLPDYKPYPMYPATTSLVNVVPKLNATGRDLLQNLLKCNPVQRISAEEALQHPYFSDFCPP
Cyclin-dependent kinase 5/CDK5 activator 1 (Homo sapiens), sequence (Q15078 99-307 partner limits assumed): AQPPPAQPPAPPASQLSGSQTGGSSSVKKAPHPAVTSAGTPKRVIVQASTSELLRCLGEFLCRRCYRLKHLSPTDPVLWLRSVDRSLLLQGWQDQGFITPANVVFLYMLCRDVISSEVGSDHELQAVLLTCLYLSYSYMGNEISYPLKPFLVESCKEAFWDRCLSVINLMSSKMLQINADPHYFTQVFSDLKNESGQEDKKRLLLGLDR
Dual specificity protein kinase CLK3 (Mus musculus), sequence (O35492 whole entry): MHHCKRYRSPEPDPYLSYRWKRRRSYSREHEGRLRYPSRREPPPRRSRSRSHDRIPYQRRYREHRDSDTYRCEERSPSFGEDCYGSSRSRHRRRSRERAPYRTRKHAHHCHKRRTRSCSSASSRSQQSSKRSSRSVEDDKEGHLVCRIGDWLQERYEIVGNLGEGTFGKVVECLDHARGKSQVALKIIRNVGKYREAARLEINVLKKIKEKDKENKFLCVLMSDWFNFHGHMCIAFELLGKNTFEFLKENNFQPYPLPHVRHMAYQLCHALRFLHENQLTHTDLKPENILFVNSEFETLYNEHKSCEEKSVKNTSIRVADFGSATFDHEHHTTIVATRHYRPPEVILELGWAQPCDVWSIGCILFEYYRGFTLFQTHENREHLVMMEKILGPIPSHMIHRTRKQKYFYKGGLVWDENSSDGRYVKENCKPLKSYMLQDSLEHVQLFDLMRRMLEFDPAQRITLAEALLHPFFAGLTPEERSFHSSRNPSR
Dual specificity protein kinase CLK3, sequence (O35492 whole entry): as above
Serine/threonine-protein kinase pim-1, sequence (P11309 whole entry): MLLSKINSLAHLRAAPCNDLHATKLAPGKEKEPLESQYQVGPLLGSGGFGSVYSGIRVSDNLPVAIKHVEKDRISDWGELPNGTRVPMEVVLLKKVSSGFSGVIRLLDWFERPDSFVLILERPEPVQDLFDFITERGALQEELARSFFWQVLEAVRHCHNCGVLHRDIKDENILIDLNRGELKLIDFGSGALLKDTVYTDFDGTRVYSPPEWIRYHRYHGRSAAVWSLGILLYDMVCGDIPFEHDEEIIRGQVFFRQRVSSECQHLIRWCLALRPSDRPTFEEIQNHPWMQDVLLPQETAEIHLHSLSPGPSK
Dual specificity protein kinase CLK1 (Homo sapiens), sequence (P49759 whole entry, looked up, canonical isoform): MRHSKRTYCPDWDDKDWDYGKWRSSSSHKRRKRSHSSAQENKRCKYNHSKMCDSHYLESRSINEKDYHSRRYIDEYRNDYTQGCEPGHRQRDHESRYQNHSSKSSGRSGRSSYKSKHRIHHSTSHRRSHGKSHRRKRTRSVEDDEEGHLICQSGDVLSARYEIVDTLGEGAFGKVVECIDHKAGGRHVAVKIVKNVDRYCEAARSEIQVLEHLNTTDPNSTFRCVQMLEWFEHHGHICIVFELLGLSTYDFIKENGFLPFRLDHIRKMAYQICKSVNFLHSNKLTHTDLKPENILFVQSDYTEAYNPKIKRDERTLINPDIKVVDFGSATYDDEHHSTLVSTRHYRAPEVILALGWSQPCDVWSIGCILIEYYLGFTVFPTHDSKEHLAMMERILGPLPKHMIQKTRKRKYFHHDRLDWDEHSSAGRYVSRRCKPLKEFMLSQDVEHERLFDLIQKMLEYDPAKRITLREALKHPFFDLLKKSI
Dual specificity protein kinase CLK1 (Mus musculus), sequence (P22518 whole entry, looked up): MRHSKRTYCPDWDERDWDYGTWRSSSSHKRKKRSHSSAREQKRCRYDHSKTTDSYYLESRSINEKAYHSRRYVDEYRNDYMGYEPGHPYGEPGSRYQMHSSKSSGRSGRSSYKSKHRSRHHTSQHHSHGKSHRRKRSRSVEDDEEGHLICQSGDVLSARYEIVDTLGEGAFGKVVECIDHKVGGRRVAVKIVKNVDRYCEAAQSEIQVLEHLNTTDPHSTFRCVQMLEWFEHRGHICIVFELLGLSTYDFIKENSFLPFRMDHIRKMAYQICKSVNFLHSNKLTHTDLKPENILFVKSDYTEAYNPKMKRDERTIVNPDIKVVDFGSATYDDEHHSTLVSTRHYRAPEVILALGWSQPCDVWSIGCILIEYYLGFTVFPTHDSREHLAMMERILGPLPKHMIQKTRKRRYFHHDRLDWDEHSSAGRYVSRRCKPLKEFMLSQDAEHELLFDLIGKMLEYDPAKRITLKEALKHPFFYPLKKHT
Dual specificity protein kinase CLK1, sequence (P22518 whole entry, the tested form may be a part): as the sequence (P22518 whole entry, looked up) above

Row | Structure (SMILES) | increase in exon inclusion ratio [1] | IC50 [2] [nM] | IC50 [3] [nM] | IC50 [4] [nM] | inhibition [5] | inhibition [6] | inhibition [7] | inhibition [8] | inhibition [9] | inhibition [10] | inhibition [11] | IC50 [12] [nM] | IC50 [13] [nM] | IC50 [14] [nM] | IC50 [15] [nM]
1 | CCN1/C(=C/C(C)=O)Sc2ccc(OC)cc21 | Dose-dependent effect | – | – | – | – | – | – | – | – | – | – | – | – | – | –
2 | CCCNC1=N/C(=C\c2cc(OC)c(OC)c(OC)c2)C(=O)N1C | – | > 10000 | > 10000 | > 10000 | inactive | inactive | inactive | inactive | inactive | – | – | – | – | – | –
3 | CCCNC1=N/C(=C\c2ccc3c(c2)OC(F)(F)O3)C(=O)N1C | – | – | – | > 10000 | inactive | inactive | inactive | inactive | inactive | inactive | inactive | – | – | – | –
4 | O=C1NC(Nc2ccc3c(c2)OCCO3)=N/C1=C\c1ccc2c(c1)OCO2 | – | 110 | 320 | > 10000 | – | – | – | inactive | inactive | – | – | 170 | > 10000 | > 10000 | –
5 | COc1ccc2c(c1)[nH]c1c(C)nccc12 | Dose-dependent effect | – | – | – | – | – | – | – | – | – | – | – | – | – | –
6 | CC[C@H](CO)Nc1nc(NCc2ccccc2)c2ncn(C(C)C)c2n1 | inactive | – | – | – | – | – | – | – | – | – | – | – | – | – | –
7 | CN1C(=O)/C(=C/c2ccc3c(c2)OCO3)N=C1NCCO | – | 10000 | 120 | > 10000 | – | – | – | inactive | inactive | – | – | 7000 | > 10000 | 1300 | –
8 | O=C1NC(NCC2CC2)=N/C1=C\c1ccc2c(c1)OCO2 | – | 47 | 83 | 1500 | – | – | – | inactive | inactive | – | – | 100 | 610 | 4700 | –
9 | CCCNC1=N/C(=C\c2ccccc2O)C(=O)N1C | – | > 10000 | > 10000 | > 10000 | – | – | inactive | inactive | inactive | – | – | – | > 10000 | – | –
10 | C=CCNC1=N/C(=C\c2ccc3c(c2)OCO3)C(=O)N1C | – | 620 | 200 | 4200 | – | – | – | inactive | inactive | – | – | 440 | 880 | 1600 | –
11 | CN1C(=O)/C(=C/c2ccc3c(c2)OCO3)N=C1Nc1ccc2c(c1)OCCO2 | – | – | 220 | 2200 | – | – | – | – | – | – | – | 220 | 3600 | – | > 10000
12 | CCCNC1=N/C(=C\c2ccc3c(c2)OCO3)C(=O)N1CCC | – | 2100 | – | > 10000 | – | inactive | inactive | inactive | – | – | inactive | > 10000 | – | – | –
13 | CN1C(=O)/C(=C/c2ccc3c(c2)OCO3)N=C1NCCN1CCOCC1 | – | 1600 | 80 | 6200 | – | – | – | inactive | inactive | – | – | 1200 | 8000 | 4000 | –
14 | CN1C(=O)/C(=C/c2ccc3c(c2)OCO3)N=C1NCCN | – | 710 | 190 | 3100 | – | – | – | inactive | inactive | – | – | 910 | 5000 | 910 | –
15 | CCCNC1=N/C(=C\c2ccc3c(c2)OCO3)C(=O)N1c1ccccc1 | – | > 10000 | > 10000 | > 10000 | – | – | inactive | inactive | – | – | – | > 10000 | > 10000 | – | –
16 | CCCNC1=N/C(=C\c2ccccc2)C(=O)N1C | – | – | – | > 10000 | inactive | inactive | inactive | inactive | inactive | inactive | inactive | – | – | – | –
17 | COc1ccc(NC2=N/C(=C\c3ccc4c(c3)OCO4)C(=O)N2C)cc1 | – | 510 | 450 | 4100 | – | – | – | inactive | inactive | – | – | 240 | > 10000 | 700 | –
18 | CCOC(=O)C(=O)NC1=N/C(=C\c2ccc3c(c2)OCO3)C(=O)N1C | – | 6500 | 3100 | 7000 | – | – | – | inactive | inactive | – | – | 6100 | > 10000 | > 10000 | –
19 | CC(C)CNC1=N/C(=C\c2ccc3c(c2)OCO3)C(=O)N1C | – | 210 | 120 | 2000 | – | – | – | inactive | inactive | – | – | 170 | 900 | 3100 | –
20 | CCNC1=N/C(=C\c2ccc3c(c2)OCO3)C(=O)N1 | – | 160 | 400 | 3100 | – | – | – | inactive | inactive | – | – | 410 | 3700 | 2400 | –
21 | CC(C)CCNC1=N/C(=C\c2ccc3c(c2)OCO3)C(=O)N1C | – | 560 | 160 | 2100 | – | – | – | inactive | inactive | – | – | 460 | 960 | 2000 | –
22 | CCNC1=N/C(=C\c2ccc3c(c2)OCO3)C(=O)N1C | – | 640 | 170 | 7200 | – | – | – | inactive | inactive | – | – | 580 | 2100 | 16000 | –
23 | CCCNC1=N/C(=C\c2ccc3c(c2)OCO3)C(=O)N1 | – | 120 | 130 | 2500 | – | – | – | inactive | inactive | – | – | 240 | 2200 | 7300 | –
